System: U2OS
Assay: Multiplex assay against U2OS
Format: toxicity, cell-based
Conditions: human
Procedure, shortened: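 At seeding, live cells were stained with Hoechst33342, BioTracker Green Microtubule Cytoskeleton Dye, MitoTracker Red and Annexin V Alexa Fluor 680. After compound addition they were imaged on a CQ1 microscope at 37°C and 5% CO2, and CellPathfinder machine-learning gating sorted them into Hoechst high-intensity objects or normal cells, with normal cells further split into healthy, pyknosed or fragmented nuclei and pyknosed cells into mitotic or apoptotic. Tubulin, mitochondrial-mass and membrane-permeability phenotypes are given as per cents of cells with healthy nuclei.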

[1] = 12 h, 1 µM, compound concentration 1 uM, replicate 1
[2] = 12 h, 1 µM, compound concentration 1 uM, replicate 2
[3] = 12 h, 10 µM, compound concentration 10 uM, replicate 1
[4] = 12 h, 10 µM, compound concentration 10 uM, replicate 2
[5] = 24 h, 1 µM, compound concentration 1 uM, replicate 1
[6] = 24 h, 1 µM, compound concentration 1 uM, replicate 2
[7] = 24 h, 10 µM, compound concentration 10 uM, replicate 1
[8] = 24 h, 10 µM, compound concentration 10 uM, replicate 2

CN1CCN(C(=O)C(C)(C)c2ccc(C(=O)Nc3cn4cc(-c5cc(C(C)(C)C)cc(C(C)(C)C)c5)ccc4n3)cc2)CC1 [T3-CLK-N]
Population Apoptotic (%) [1]: 25%
Population Fragmented Nuclei (%) [1]: 8%
Population Healthy Nuclei (%) [1]: 81%
Population Hoechst High Intensity Objects (%) [1]: 8%
Population Membrane Permeable-Phenotype (%) [1]: 18%
Population Mitochondria Different-Phenotype (%) [1]: 20%
Population Mitotic Cells (%) [1]: 75%
Population Normal (%) [1]: 91%
Population Pyknosed Nuclei (%) [1]: 9%
Population Tubulin-Different-Phenotype (%) [1]: 18%
Total Cell Count [1]: 162
Population Apoptotic (%) [2]: 28%
Population Fragmented Nuclei (%) [2]: 6%
Population Healthy Nuclei (%) [2]: 86%
Population Hoechst High Intensity Objects (%) [2]: 11%
Population Membrane Permeable-Phenotype (%) [2]: 14%
Population Mitochondria Different-Phenotype (%) [2]: 29%
Population Mitotic Cells (%) [2]: 71%
Population Normal (%) [2]: 88%
Population Pyknosed Nuclei (%) [2]: 6%
Population Tubulin-Different-Phenotype (%) [2]: 14%
Total Cell Count [2]: 72
Population Apoptotic (%) [3]: 27%
Population Fragmented Nuclei (%) [3]: 5%
Population Healthy Nuclei (%) [3]: 87%
Population Hoechst High Intensity Objects (%) [3]: 3%
Population Membrane Permeable-Phenotype (%) [3]: 58%
Population Mitochondria Different-Phenotype (%) [3]: 20%
Population Mitotic Cells (%) [3]: 72%
Population Normal (%) [3]: 96%
Population Pyknosed Nuclei (%) [3]: 6%
Population Tubulin-Different-Phenotype (%) [3]: 34%
Total Cell Count [3]: 177
Population Apoptotic (%) [4]: 50%
Population Fragmented Nuclei (%) [4]: 16%
Population Healthy Nuclei (%) [4]: 80%
Population Hoechst High Intensity Objects (%) [4]: 15%
Population Membrane Permeable-Phenotype (%) [4]: 56%
Population Mitochondria Different-Phenotype (%) [4]: 38%
Population Mitotic Cells (%) [4]: 50%
Population Normal (%) [4]: 84%
Population Pyknosed Nuclei (%) [4]: 3%
Population Tubulin-Different-Phenotype (%) [4]: 31%
Total Cell Count [4]: 120
Population Apoptotic (%) [5]: 23%
Population Fragmented Nuclei (%) [5]: 9%
Population Healthy Nuclei (%) [5]: 80%
Population Hoechst High Intensity Objects (%) [5]: 9%
Population Membrane Permeable-Phenotype (%) [5]: 8%
Population Mitochondria Different-Phenotype (%) [5]: 14%
Population Mitotic Cells (%) [5]: 76%
Population Normal (%) [5]: 90%
Population Pyknosed Nuclei (%) [5]: 10%
Population Tubulin-Different-Phenotype (%) [5]: 15%
Total Cell Count [5]: 175
Population Apoptotic (%) [6]: 33%
Population Fragmented Nuclei (%) [6]: 6%
Population Healthy Nuclei (%) [6]: 89%
Population Hoechst High Intensity Objects (%) [6]: 8%
Population Membrane Permeable-Phenotype (%) [6]: 13%
Population Mitochondria Different-Phenotype (%) [6]: 24%
Population Mitotic Cells (%) [6]: 66%
Population Normal (%) [6]: 91%
Population Pyknosed Nuclei (%) [6]: 4%
Population Tubulin-Different-Phenotype (%) [6]: 16%
Total Cell Count [6]: 97
Population Apoptotic (%) [7]: 54%
Population Fragmented Nuclei (%) [7]: 9%
Population Healthy Nuclei (%) [7]: 83%
Population Hoechst High Intensity Objects (%) [7]: 2%
Population Membrane Permeable-Phenotype (%) [7]: 53%
Population Mitochondria Different-Phenotype (%) [7]: 27%
Population Mitotic Cells (%) [7]: 45%
Population Normal (%) [7]: 97%
Population Pyknosed Nuclei (%) [7]: 6%
Population Tubulin-Different-Phenotype (%) [7]: 39%
Total Cell Count [7]: 230
Population Apoptotic (%) [8]: 50%
Population Fragmented Nuclei (%) [8]: 17%
Population Healthy Nuclei (%) [8]: 71%
Population Hoechst High Intensity Objects (%) [8]: 14%
Population Membrane Permeable-Phenotype (%) [8]: 48%
Population Mitochondria Different-Phenotype (%) [8]: 56%
Population Mitotic Cells (%) [8]: 50%
Population Normal (%) [8]: 85%
Population Pyknosed Nuclei (%) [8]: 10%
Population Tubulin-Different-Phenotype (%) [8]: 43%
Total Cell Count [8]: 144

Source: ChEMBL document CHEMBL4689842, “EUbOPEN Chemogenomics Library wave 1” (2021)
